Data set [1] can be described thus: Stability in human serum at 37 °C. It is filed as in vitro ADME.
Data set [2] is described as follows: Shelf-life / stability in normal saline. It is filed as physicochemical. The method, boiled down: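 Shelf-life: radiotracer kept in normal saline at room temperature and examined for up to 4 h.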
Another data set in a line: Endotoxin test. The note with it: V = 2 mL, dilution factor 10; limit <175 EU/V. Put shortly: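 Chromogenic endotoxin assay per USP 85 on the in-house-prepared radiotracer. Results and the acceptance limit are expressed as endotoxin units per injection volume (EU/V).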
For another data set, the system named is corticotropinoma. The note with it: cited from earlier work.
The nature of data set [3]: Ex vivo biodistribution in healthy Wistar rats. The method, boiled down:
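Nine healthy male Wistar rats (16 weeks, 274 ± 13 g) each received 8 ± 1.1 MBq radiotracer IV via the penile vein. Under ketamine (40 mg/kg) plus xylazine (4 mg/kg) anaesthesia, rats were killed by cervical dislocation at 30, 60 and 120 min (n = 3 per time). Organs were weighed and gamma-counted (NaI(Tl)). %ID/g used injected counts corrected for injection-site and syringe residues. Blood pool was taken as 7% of body weight. Mean ± SD.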

Data set [4] addresses T1, recombinant human V1b receptor (Homo sapiens, UniProt P47901).
T1 sequence (P47901 1-424): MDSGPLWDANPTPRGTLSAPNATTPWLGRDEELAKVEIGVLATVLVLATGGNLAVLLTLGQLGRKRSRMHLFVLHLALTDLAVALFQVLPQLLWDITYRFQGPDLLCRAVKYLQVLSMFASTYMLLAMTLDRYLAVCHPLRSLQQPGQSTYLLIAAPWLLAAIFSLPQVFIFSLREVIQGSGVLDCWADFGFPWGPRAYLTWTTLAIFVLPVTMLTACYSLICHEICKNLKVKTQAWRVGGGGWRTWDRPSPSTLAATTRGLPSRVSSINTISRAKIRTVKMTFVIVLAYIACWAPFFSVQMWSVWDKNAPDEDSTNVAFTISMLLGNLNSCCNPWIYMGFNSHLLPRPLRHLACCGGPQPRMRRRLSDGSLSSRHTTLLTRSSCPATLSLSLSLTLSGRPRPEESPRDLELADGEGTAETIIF
The experiment in a line: In-vitro receptor binding assay.

Data set [5] can be described thus: Plasma protein binding, TCA precipitation method. It is filed as in vitro ADME. The note with it: 37 °C, 10% TCA.
A short description of a further data set: Sterility test. The note with it: no visible growth or turbidity for up to 14 days.
For a further data set, the system named is corticotropinomas. The note with it: PET/CT; cited from earlier work.
For data set [6] the following is noted: cited from earlier work.

Several values for one entry are separate records, joined by “and”; a condition that tells them apart may be missing. Identical values can stand only once. Bridge positions count the residues as written; N and C are the ends. Square brackets hold non-standard residues; d marks the D form. Peptide text beside a SMILES is read from it. * marks the point of attachment. DOTA = O=C(O)CN1CCN(CC(=O)O)CCN(CC(=O)*)CCN(CC(=O)O)CC1; Thr(ol) = C[C@@H](O)[C@H](N)CO Bounds are passed on as bounds.

Consider `C[C@@H](O)[C@@H](CO)NC(=O)[C@@H](CCCNC(=N)N)NC(=O)[C@@H]1CCCN1C(=O)[C@@H]1CSSC[C@H](NC(=O)[C@H](Cc2ccccc2)NC(=O)CN2CCN(CC(=O)O)CCN(CC(=O)O)CCN(CC(=O)O)CC2)C(=O)N[C@@H](Cc2ccc(O)cc2)C(=O)N[C@@H](Cc2ccccc2)C(=O)N[C@@H](CCC(N)=O)C(=O)N[C@@H](CC(N)=O)C(=O)N1` [[^68Ga]Ga-DOTA-mDesmo, metal not drawn] ({DOTA}-FCYFQNCP[dR][Thr(ol)]; disulfide 2-7), for which the “stability (single radio peak at Rf 0.0)” value in data set [1] is recorded as “up to 4 h”; in data set [2] (PBS, 37 °C), “up to 4 h”. In addition, the “shelf-life (single radio peak at Rf 0.0)” value in [2] (normal saline, room temperature) was “up to 4 h”. The compound further registered an endotoxin value in the data set “Endotoxin test” of 8.6 ± 1.2 EU/V. In addition, the “uptake in the pituitary of patients with ECS” value with corticotropinoma (4 patients of ECS) was “no uptake”. The diagnostic accuracy in the data set with corticotropinoma (PET/CT, 24 patients of CD) is 100%. In addition, in the data set with corticotropinoma (of 24 patients of CD), the “patients of CD in whom the pituitary tumor was localized” value is 24 patients. Besides, the “total blood pool, share of the injected activity” value in data set [3] (120 min, blood volume assumed 7% of body weight) is ~ 3%. Further, in data set [3] (rat, in vivo), the route of excretion result is “primarily excreted via the renal route”. In addition, the “clearance from muscles, lungs, adrenals, liver, pancreas, spleen and heart” value in data set [3] (time following administration) is listed as ≤ 120 min. The “Binding (%) (Mean ± SD)” value was 5.1 ± 1.3% in [4] (V1b 15.6 nM, tracer 0.3 µM); 25.7 ± 2.4% in data set [4] (V1b 62.5 nM, tracer 0.3 µM); 30.7 ± 1.9% in [4] (V1b 125 nM, tracer 0.3 µM); 44 ± 2.2% in data set [4] (V1b 250 nM, tracer 0.3 µM); 38.8 ± 1.7% in data set [4] (V1b 250 nM, tracer 0.3 µM + cold DOTA-mDesmo 5 µM); 22% and 22.1 ± 2.1% in data set [4] (V1b 250 nM, tracer 0.3 µM + cold DOTA-mDesmo 20 µM). Moreover, the free fraction (fraction unbound) at 1 h in data set [5] was 0.344. Moreover, the sterility result in “Sterility test” is given as “sterile”.
For the compound `OC[C@H]1OC(O)[C@H]([18F])[C@@H](O)[C@@H]1O` (some centres unmarked) [[^18F]FDG], the sensitivity for corticotropinomas with corticotropinomas is given as 40%.
Turning to Desmopressin, the plasma half-life in data set [6] was ~ 55 min.

Values taken from publication PMC12373759 (Communications Medicine, 2025).
